The list is not random: actives were taken first. Their share in the collection is about 1.9%.
M5 antag: blocks acetylcholine activation of human M5 receptor | CHO-hM5 cells, Fluo-8 calcium fluorescence, ACh EC80 | actives 0.59% (n = 360,000) | inhibition, % at 3 µM;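 active = inhibition above a per-plate cutoff, the mean of that plate's test compounds plus 3 SD, cut at about 27% in these data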;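 note: 0% = acetylcholine EC80 with DMSO and 100% = DMSO without agonist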
CHRM5 PAM: positive allosteric modulators of human muscarinic M5 receptor | actives 0.3% (n = 360,000) | P08912 | activation, % at 3 µM | CHO-K1 hM5, Fluo-8 calcium, ACh EC20 PAM; 0% = ACh EC20, 100% = ACh EC100 | AID 624038;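 active = activation above the run cutoff, the mean activation of all test compounds plus 3 SD, cut at about 18% in these data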
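system = human M5 receptor in CHO-K1 cells | compound = one concentration, 3 µM final (nominal) | schedule = Post-acetylcholine fluorescence recording 140 s | signal = Fluo-8 calcium dye fluorescence, kinetic read | benchmarks = low control EC20 acetylcholine (0%), high control EC100 acetylcholine (100%) | repeats = singlicate, one well per test compound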
M4 PAM: positive allosteric modulators of human muscarinic M4 receptor; actives 0.4% (n = 360,000); CHO-K1 hM4/Gqi5, Fluo-8 calcium fluorescence, ACh EC20; 0% = ACh EC20, 100% = maximal ACh; P08173; activation, % at 3 µM;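 active = activation above its plate's cutoff, the mean activation of sample wells plus 3 SD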
Target sequence (P08173 whole entry, looked up): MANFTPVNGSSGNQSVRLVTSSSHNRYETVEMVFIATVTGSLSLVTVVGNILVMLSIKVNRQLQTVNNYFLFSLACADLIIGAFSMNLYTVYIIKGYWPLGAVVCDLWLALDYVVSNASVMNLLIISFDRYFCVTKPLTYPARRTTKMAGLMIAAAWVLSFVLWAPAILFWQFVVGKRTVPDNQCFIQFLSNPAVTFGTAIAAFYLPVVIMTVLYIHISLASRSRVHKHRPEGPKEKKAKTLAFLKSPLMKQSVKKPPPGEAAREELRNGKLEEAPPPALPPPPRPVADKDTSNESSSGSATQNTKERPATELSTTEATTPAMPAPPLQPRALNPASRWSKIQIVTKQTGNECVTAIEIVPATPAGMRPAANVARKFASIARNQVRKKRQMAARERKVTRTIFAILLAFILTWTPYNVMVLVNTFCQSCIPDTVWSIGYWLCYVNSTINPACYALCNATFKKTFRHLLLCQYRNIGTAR
CHRM5 agonist: CHRM5 agonism in calcium assay. CHO-K1 hM5 cells, Fluo-8 calcium fluorescence; 0% DMSO wells, 100% maximal acetylcholine response. activation, % at 3 µM. actives 0.19% (n = 360,000);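 active = activation above the run's mean over test compounds plus 3 SD, cut at about 23% in these data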;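 note: signal is peak over basal fluorescence ratio across the kinetic read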
M4 antag: CHRM4 antagonism in calcium assay; CHO-hM4 cells, ACh EC80, Fluo-8 calcium fluorescence; inhibition, % at 3 µM; actives 0.73% (n = 360,000); AID 624125; P08173;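 active = inhibition above its plate's cutoff, the mean inhibition of sample wells plus 3 SD, cut at about 27% in these data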;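 note: 0% = acetylcholine EC80 with DMSO and 100% = DMSO without agonist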
CHRM4 agonist: agonists of human muscarinic M4 receptor (CHRM4); P08173; CHO-K1 hM4/Gqi5, Fluo-8 calcium fluorescence; vehicle 0%, full acetylcholine response 100%; activation, % at 3 µM; actives 0.14% (n = 360,000); AID 624127;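 active = activation above the run mean over all test wells plus 3 SD, cut at about 32% in these data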;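 note: peak over basal fluorescence ratio per well then scaled between controls; 0% = DMSO wells and 100% = acetylcholine at EC100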
* hit, by the source's call.

SMILES | M5 antag | CHRM5 PAM | M4 PAM | CHRM5 agonist | M4 antag | CHRM4 agonist
CC1=NNC(=O)/C1=C\c1cn(-c2ccccc2)nc1-c1cccs1 | 9.7 | 9.7 | -18.9 | 23.7* | 60.1* | 13.9
COc1ccc(NC(=O)CSc2nncn2N)c(OC)c1 | -1.1 | 4.9 | -6.8 | 3.7 | -1.6 | 0.0
CN(C)C(C)(C)C#CC(O)(c1ccccc1)c1ccccc1 | 83.3* | -33.1 | -25.2 | -12.9 | 52.9* | 0.0
CN(CC(=O)NCCc1ccc(S(N)(=O)=O)cc1)CC(=O)Nc1ccc(Cl)c(C(F)(F)F)c1 | 1.4 | 8.5 | 23.5* | -1.6 | -10.9 | -1.4
O=C(O)CN1C(=O)NC2(CCOc3ccccc32)C1=O (stereo not drawn) | -1.4 | 6.0 | -1.1 | -0.7 | -1.0 | -0.1
COc1ccc(-c2nnc(OC)c3ccccc23)cc1 | 3.6 | -1.7 | -14.7 | 0.0 | 34.6* | 0.9
COc1ccccc1N1CCN(C(=O)c2oc3ccccc3c2C)CC1 | 4.6 | -5.8 | -10.1 | 0.9 | 9.9 | 13.5
CCc1cc(C(=O)Cc2nc3ccccc3s2)c(O)cc1OCC(=O)O | -3.3 | -0.3 | 6.5 | 3.2 | 36.1* | 1.1
Cc1ccc(NC(=O)Cc2nn(C)c(=O)c3ccccc23)cc1F | 15.1 | -15.7 | -11.9 | 4.7 | 32.8* | 4.7
O=C(c1ccccc1)c1cc(Cl)ccc1N1C(=O)C=CC1=O | 6.3 | 8.5 | -16.6 | 6.2 | 34.5* | 4.8
O=C(Nc1ccc(OC(F)(F)F)cc1)c1[nH]ncc1[N+](=O)[O-] | 4.4 | -7.8 | 0.5 | 3.5 | -2.0 | 7.7
COc1ccc(N2C(=O)CSC2c2cccc(OC)c2OC)cc1 (stereo not drawn) | 4.4 | -13.1 | -9.5 | -7.2 | 16.0 | 0.7
O=C(c1cscn1)N1CCCC(N2CCN(c3ccc(F)cc3)CC2)C1 (stereo not drawn) | -3.1 | 1.5 | -2.5 | -3.4 | -1.1 | 0.6
Cc1ccc(C(=O)Nc2ncccc2C)cc1S(=O)(=O)N1CCCCC1 | -0.8 | 2.2 | 4.3 | 2.1 | -5.3 | 0.7
O=C(O)c1cccc(-c2ccc(/C=N/Nc3ccc([N+](=O)[O-])cc3)o2)c1 | 34.1* | -16.2 | -17.4 | 34.2* | 27.3* | 11.8
Cn1c(CC(=O)Nc2ccc(Cl)c(Cl)c2)n[nH]c1=S | -0.7 | 12.4 | 10.3 | 3.9 | 0.1 | 3.9
O=C(O)CCCCCN1C(=O)/C(=C/c2cn(-c3ccccc3)nc2-c2cccs2)SC1=S | 6.1 | 2.6 | -1.1 | 3.6 | 3.9 | 1.0
c1ccc(-c2nn3nnnc3c3ccccc23)cc1 | 1.6 | -1.7 | -3.3 | 0.2 | 4.9 | -0.3
COc1ccc(NC(=S)NCc2cccnc2)cc1OC | -10.8 | 19.6* | 23.4* | -0.8 | -11.1 | 3.8
COc1ccc(C(=O)NNC(=S)NC(=O)c2ccco2)cc1 | -3.8 | 1.9 | 0.8 | 8.9 | -4.7 | 4.6
Fc1ccc(C[n+]2csc3ccccc32)cc1 | 43.4* | 3.4 | -6.9 | 45.9* | 27.7* | 6.5
